Rows were chosen to be rich in hits. Some 3.1% of all compounds tested hit in one or more screens of this group.
hERG protect – shields human hERG channel from block by proarrhythmic agents. activation (rescue from dofetilide block), less the hit threshold, % at 10 µM. CHO-hERG, FluxOR thallium flux, dofetilide IC70 present. 310,000 compounds, 0.51% hits. AID 1511. Q12809;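 active means activation above the mean of controls blocked by dofetilide plus 5 SD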;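 further: thallium influx through hERG after potassium depolarization seen as dye fluorescence rise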
KCNQ1 block – inhibitors of human KCNQ1 potassium channel. P51787. CHO-K1 KCNQ1, FluxOR thallium flux fluorescence; active compounds read high. B-score at 10 µM. 310,000 compounds, 1.3% hits;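 active means compounds whose thallium flux B-score, printed positive for inhibition, exceeds three library SD while starting fluorescence stays within three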;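 further: channel opened by potassium depolarization with thallium stimulus after 20 min compound exposure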
KCNQ1 act – human KCNQ1 channel potentiation or activation; CHO-K1 KCNQ1, thallium flux FluxOR fluorescence; active compounds read high; 310,000 compounds, 0.35% hits; B-score at 10 µM;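 active means fluorescence ratio B-score, a plate-corrected score, at least three library SD, with initial intensity B-score within 5 SD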
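Assay system: CHO-K1 cells stably expressing KCNQ1; Medium: assay buffer with matched DMSO; Also added: K+/Tl+ depolarizing stimulus; Dosing: single dose; Timing: dye 90 min, compound 20 min, room temperature; Measured by: kinetic FluxOR thallium fluorescence, 10-s 1-Hz baseline, 110-s post-stimulus read; Read-out: peak-minus-minimum fluorescence over initial fluorescence, negative-control normalized, B-scored.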
KCNK3 block – human KCNK3 channel inhibition, primary screen. O14649. 340,000 compounds, 0.84% hits. CHO-KCNK3 thallium flux, FluxOR fluorescence; active compounds read low. AID 602410. B-score at 10 µM;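 active means B-score under library mean minus 4 SD, starting fluorescence ratio at most library mean plus 5 SD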;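 further: more negative B-score means stronger inhibition of thallium flux through KCNK3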
KCNK9 block – human KCNK9 channel inhibition; Q9NPC2; HEK293 KCNK9, FluxOR thallium flux fluorescence; active compounds read low; B-score at 10 µM; 310,000 compounds, 1.2% hits;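 active means ratio B-score over 3 SD below the library mean, with starting fluorescence within 5 SD of its mean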;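 further: negative B-score means less thallium flux so channel inhibition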
Target sequence (Q9NPC2 whole entry, looked up): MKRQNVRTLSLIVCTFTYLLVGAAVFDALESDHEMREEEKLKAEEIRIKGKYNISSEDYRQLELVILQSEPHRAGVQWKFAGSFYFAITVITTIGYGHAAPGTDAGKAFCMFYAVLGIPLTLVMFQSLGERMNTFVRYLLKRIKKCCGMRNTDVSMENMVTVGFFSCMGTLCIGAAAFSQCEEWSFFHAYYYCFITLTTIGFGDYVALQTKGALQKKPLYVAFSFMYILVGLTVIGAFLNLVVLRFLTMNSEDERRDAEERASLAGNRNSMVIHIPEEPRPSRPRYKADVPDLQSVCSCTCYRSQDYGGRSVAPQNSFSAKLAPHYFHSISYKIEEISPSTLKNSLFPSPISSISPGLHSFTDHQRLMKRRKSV
KCNK9 inh conf – human KCNK9 inhibitor confirmation; AID 492992; HEK293 KCNK9 cells, FluxOR thallium flux fluorescence; shares compounds with KCNK9 block; inhibition, % at 10 µM; 4,900 compounds, 43% hits;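 active means thallium signal inhibited by more than 5 SD of the compound-free buffer control wells, on both duplicate plates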;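 further: 0% = assay buffer control wells without compound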
Kir2-1 spec – selectivity of KCNK9 modulators against mouse Kir2.1; shares compounds with KCNK9 block; Kir2.1 cells, FluxOR thallium flux fluorescence; inhibition, % at 10 µM; 4,900 compounds, 4% hits; AID 492993;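 active means thallium signal drop more than 5 SD beyond the mean of the no-compound control wells, seen in both duplicate plates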;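 further: signal is fluorescence rise after thallium addition divided by baseline fluorescence; plate controls were assay buffer only for no effect and full block by chlorpromazine control for full effect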
KCNK9 uninduced – second check of KCNK9 modulator effects in non-induced HEK293 cells; 4,900 compounds, 40% hits; shares compounds with KCNK9 block; FluxOR thallium flux; inhibition, % at 10 µM;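 active means thallium signal drop beyond 5 SD of the untreated control mean, on both duplicate plates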;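 further: plate controls were buffer only IC0 wells for no effect and SID17386958 at its maximal inhibitory level for full effect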
An asterisk follows results filed as active; i = inactive; . = not tested or not shown.

SMILES	hERG protect	KCNQ1 block	KCNQ1 act	KCNK3 block	KCNK9 block	KCNK9 inh conf	Kir2-1 spec	KCNK9 uninduced
CC(C)[C@H](NS(=O)(=O)c1ccccc1F)C(=O)NC1CCCCC1	.	.	.	i	.	.	.	.
O=C(N/N=C\c1ccc(F)cc1)c1ccc(Cn2cc(Br)c([N+](=O)[O-])n2)o1	-20	i	i	i	-12*	50%*	i	i
CCOc1ccc(Br)cc1S(=O)(=O)Nc1ccccc1N1CCOCC1	-11	i	i	i	-10*	i	i	i
O=C(CCCC(=O)Nc1ccccc1Br)N/N=C/c1c(F)cccc1Cl	-5	i	i	i	i	.	.	.
Cc1ccc(C(=O)NCCc2cccc(Cl)c2)cc1[N+](=O)[O-]	-10	i	i	i	i	i	i	i
CCCCn1c(N)c(N(Cc2ccccc2OC)C(=O)C(C)Oc2ccc(Br)cc2)c(=O)[nH]c1=O (stereo unspecified)	.	.	.	i	.	.	.	.
CC(=O)c1cccc(NC(=O)C2CC(=O)N(C3CCCC3)C2)c1 (stereo unspecified)	.	.	.	i	.	.	.	.
CCOc1ccc(N2CC(C(=O)Nc3ccc4c(c3)OCO4)CC2=O)cc1 (stereo unspecified)	-11	i	i	i	i	i	i	i
Cc1ccc(S(=O)(=O)N(Cc2cccc(C)c2)C(=O)N2CCN(C)CC2)cc1	-4	i	i	i	i	.	.	.
COc1ccc(C(=O)Oc2cc(/C=N/NS(=O)(=O)c3ccccc3)ccc2OC)cc1	-4	i	i	i	i	.	.	.
O=[N+]([O-])c1ccc(O)c2ncccc12	2	i	i	i	i	.	.	.
Cc1ccc(Cl)cc1Nc1nc(-c2sc(NC(=O)c3ccco3)nc2C)cs1	-29	i	i	i	-12*	34%*	i	i
Cn1cccc1/C=N/N1CCN(Cc2cccc3ccccc23)CC1	-7	i	i	i	i	i	i	i
CCC(=O)Nc1cccc(NC(=S)NC(=O)c2cccc(C)c2)c1	-11	i	i	i	i	.	.	.
COc1ccc2c(c1)c(C(=O)N/N=C/c1ccc(OC)c(OC)c1)c(C)n2C	-3	i	i	i	i	.	.	.
CCN(CC)CCn1c(SCC(=O)Nc2cccc(OC)c2)nc2c(sc3ccccc32)c1=O	-21	i	i	i	-12*	48%*	i	32%*
COC(=O)c1cc(=O)n(Cc2cccs2)c(=Nc2ccc(F)cc2)s1	-7	i	i	i	i	.	.	.
COC(=O)c1ccccc1CON1C(=O)C(C)(C)N(OCc2ccccc2C(=O)OC)C(=O)C1(C)C	-10	i	i	i	i	i	i	i
Cc1ccc(/C=C/C(=O)N2CCC(Cc3ccccc3)CC2)cc1	-14	i	i	i	i	i	i	26%*
CCCCC(O)(c1ccc(F)cc1)C(CN1CCOCC1)c1ccc(Cl)cc1 (stereo unspecified)	-6	i	i	i	i	.	.	.
CC(C)c1ccccc1OCC(=O)Nc1cc(S(=O)(=O)N2CCOCC2)ccc1N1CCCC1	-18	i	i	i	i	.	.	.
CS(=O)(=O)c1ccc(NC(=O)CCN2C(=O)C3CCCCC3C2=O)cc1 (stereo unspecified)	-6	i	i	i	i	.	.	.
CCOc1ccccc1NC(=O)c1cccc(NC(=O)C2CCCC2)c1	-17	i	i	i	-13*	58%*	i	i
CCN(CC)S(=O)(=O)c1cc(C(=O)Nc2cccnc2)ccc1Cl	-13	i	i	i	i	.	.	.
Cn1c(=O)c2nc(SCCO)n(C)c2n(C)c1=O	.	.	.	i	.	.	.	.
SMILES	hERG protect	KCNQ1 block	KCNQ1 act	KCNK3 block	KCNK9 block	KCNK9 inh conf	Kir2-1 spec	KCNK9 uninduced
COc1cccc(C2c3[nH]c4ccccc4c3CCN2Cc2cccn2-c2ncccn2)c1 (stereo unspecified)	-21	i	i	i	-8.3*	40%*	i	48%*
O=C(O)CN1C(=O)/C(=C\c2cccc(OCc3ccc(Cl)cc3Cl)c2)SC1=S	-2	i	i	i	i	i	i	i
CC1(c2ccccc2)NC(=O)N(CC(=O)N(CC(=O)Nc2ccccc2C(F)(F)F)Cc2ccco2)C1=O (stereo unspecified)	.	.	.	i	.	.	.	.
CC(=O)c1cnn(-c2nc3c(C)cccc3s2)c1C	-8	i	i	i	i	i	i	i
COc1ccc(OC)c(S(=O)(=O)N2CCC(C(=O)NC3CCCCC3)CC2)c1	-2	i	i	i	i	.	.	.
COc1ccc(-c2cc(C(F)(F)F)n3ncc(C(=O)N(C)Cc4ccccc4)c3n2)cc1	-15	i	i	i	i	i	i	i
Cc1cc(C)c(S(=O)(=O)N2CCOCC2)c(C)c1N(C)S(=O)(=O)c1ccccc1	-16	i	i	i	i	.	.	.
O=C(O)CN1C(=O)/C(=C\c2cc(Br)ccc2OCc2ccccc2F)SC1=S	-9	i	i	i	i	i	i	i
COc1ccc(N2Nc3n[nH]c(N)c3N2)cc1	-10	i	i	i	i	.	.	.
O=C1C(=O)N(CCN2CCOCC2)C(c2cccnc2)/C1=C(/O)c1ccccc1 (stereo unspecified)	-8	i	i	.	i	.	.	.
COc1ccc(/C=N/NC(=O)c2nc(-c3ccccc3)cc(-c3ccccc3)n2)cc1O	-12	i	i	i	-11*	68%*	i	i
COc1ccc(/C=N/NC(=O)c2csc(-n3nc(C)cc3C(F)(F)F)n2)cc1	-12	i	i	i	-10*	i	i	26%*
CN(C)S(=O)(=O)c1cccc(NC(=O)C2CCN(S(=O)(=O)c3cccs3)CC2)c1	.	.	.	i	.	.	.	.
CN(Cc1cccc(Cl)c1Cl)C(=O)c1cccc(S(=O)(=O)N2CCN(Cc3ccccc3)CC2)c1	-10	i	i	i	i	i	i	i
Cc1ccc(NC(=O)CSCC(=O)N(C)CC(=O)Nc2cccc(F)c2)cc1	-8	i	i	i	i	.	.	.

Assay outcomes (PubChem)
